Experimental findings from ChEMBL document CHEMBL1154741, “Radiosynthesis and radiopharmacological evaluation of cyclin-dependent kinase 4 (Cdk4) inhibitors” (Eur J Med Chem, 2010) are described below.

The target in data set [1] is Cyclin-dependent kinase 4 (Homo sapiens, UniProt P11802). Description: Inhibition of CDK4.
Data set [2] is described as follows: Stability in PBS buffer at pH7.4 after 30 mins by HPLC. The format is physicochemical. The settings on record: pH 7.4, read-out: Stability. An outline of the steps:
(§1)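 50 kBq radiotracer was added to 1 mL of PBS (0.1 M, pH 7.4), ethanol, culture medium (RPMI + 10% FKS + 1% pen/strep) or fresh rat plasma and held at 37 °C for 30 min or 24 h. Samples were analysed by radio-HPLC on a C18 column with a Soerensen buffer (0.01 M, pH 7.4)/methanol gradient; intact tracer is reported as percent.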

A short description of data set [3]: Stability in ethanol after 30 mins by HPLC. The format is physicochemical. The settings on record: read-out: Stability. The method in brief:
as §1

The subject of another data set is HT-29. In words: Cellular uptake in human HT-29 cells measured per mg of protein at 25 kBq after 1 hr. To be noted: ht-29, 1 h. Format: ADME, cell-based. An outline of the steps:
(§2)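 HT-29 cells in McCoy's 5A and FaDu cells in RPMI 1640, both with 10% FBS, were seeded at 5 × 10⁴ cells/well and left overnight. About 25 kBq radiotracer in 0.25 mL medium was added at 37 °C. Cells were washed three times with ice-cold PBS, lysed in 0.1 M NaOH/1% SDS and gamma-counted. Protein was measured by BCA; results are %ID/mg protein.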

A short description of data set [4]: Lipophilicity log D at pH 7.4. The format is physicochemical. To be noted: buffer.
A short description of data set [5]: Stability in cell culture medium after 24 hrs by HPLC. The format is physicochemical. The settings on record: read-out: Stability. The method in brief:
as §1

The nature of data set [6]: Stability in PBS buffer at pH7.4 after 24 hrs by HPLC. To be noted: pH 7.4, read-out: Stability. Format: physicochemical. The method in brief: as §1
For another data set, the system named is Kidney. Description: Biodistribution in Wistar rat kidney at 0.2 to 0.3 MBq, iv after 5 mins. The format is ADME, organism-based. To be noted: in vivo. An outline of the steps: (§3)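 Normal male Wistar rats (180 ± 20 g) given a single iv tail-vein injection of 0.2–0.3 MBq radiotracer in solution containing 1% HSA. Under ether anaesthesia at 5 min p.i., blood was taken by heart puncture and the animals euthanized. Organs were removed, weighed and counted in a calibrated well counter. Results are SUV = (organ activity/organ weight)/(given activity/body weight); mean ± SD, n = 8.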

A further data set relates to Lung. In words: Biodistribution in Wistar rat lung at 0.2 to 0.3 MBq, iv after 5 mins. To be noted: in vivo. The format is ADME, organism-based. An outline of the steps:
as §3

Data set [7] in a line: Stability in Wistar rat plasma after 24 hrs. Format: ADME, cell-free. To be noted: read-out: Stability. An outline of the steps:
as §1

Data set [8] in a line: Stability in Wistar rat plasma after 30 mins. The format is ADME, cell-free. The settings on record: read-out: Stability. An outline of the steps: as §1
A further data set has as its system Liver. Description: Biodistribution in Wistar rat liver at 0.2 to 0.3 MBq, iv after 5 mins. The format is ADME, organism-based. To be noted: in vivo. The method in brief:
as §3

Data set [9] is described as follows: Stability in ethanol after 24 hrs by HPLC. The format is physicochemical. The settings on record: read-out: Stability. An outline of the steps: as §1
In a further data set the test system is FaDu. In words: Cellular uptake in human FADU cells measured per mg of protein at 25 kBq after 1 hr. Format: ADME, cell-based. The method in brief:
as §2

For data set [10], the target named is Cyclin-dependent kinase 1 (Homo sapiens, UniProt P06493). In words: Inhibition of CDK1.
In data set [11] the target is Cyclin-dependent kinase 2 (Homo sapiens, UniProt P24941). Description: Inhibition of CDK2.

Chain of Cyclin-dependent kinase 4 (P11802 whole entry): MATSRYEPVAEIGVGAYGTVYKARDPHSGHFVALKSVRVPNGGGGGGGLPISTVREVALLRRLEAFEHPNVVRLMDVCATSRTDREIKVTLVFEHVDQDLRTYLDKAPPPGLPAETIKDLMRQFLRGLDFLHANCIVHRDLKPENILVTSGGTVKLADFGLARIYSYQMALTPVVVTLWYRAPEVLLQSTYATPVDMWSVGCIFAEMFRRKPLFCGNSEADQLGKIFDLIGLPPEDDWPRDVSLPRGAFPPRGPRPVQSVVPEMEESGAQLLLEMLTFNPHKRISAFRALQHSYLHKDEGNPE
Chain of Cyclin-dependent kinase 1 (P06493 whole entry): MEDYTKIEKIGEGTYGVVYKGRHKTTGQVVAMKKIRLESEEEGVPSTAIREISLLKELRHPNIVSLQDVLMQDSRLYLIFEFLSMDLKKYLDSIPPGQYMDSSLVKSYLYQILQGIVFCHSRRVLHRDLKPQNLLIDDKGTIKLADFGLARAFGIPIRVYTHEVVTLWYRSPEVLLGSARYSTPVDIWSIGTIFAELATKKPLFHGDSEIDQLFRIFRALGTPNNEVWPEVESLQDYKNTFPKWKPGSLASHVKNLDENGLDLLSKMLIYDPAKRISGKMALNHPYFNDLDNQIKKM

Take `O=c1ccc2cnc(Nc3ccc(N4CCC(CCCO)CC4)cc3)nc2n1C1CC2CCC1C2` (stereo not drawn): the concentration for half-maximal inhibition (IC50) – broadly, the concentration that gives 50% inhibition – in data set [1] was below 20 nM.

As for `Cc1c([124I])c(=O)n(C2CCCC2)c2nc(Nc3ccc(N4CCNCC4)cc3)ncc12`, the remaining at 0.5 h in [2] was determined as 92%; in data set [3], 93%; in data set [8], 93%. The Drug uptake in the data set on HT-29 is recorded as 750 %Idose. The logD – broadly, lipophilicity at a set pH, counting ionised and neutral species – in [4] amounted to 2.77. Moreover, the remaining at 24 h in [5] is 96%; in data set [6] it was 86%; in data set [7] it was 94%; in data set [9], 94%. Also, the SUV with Kidney is reported as above 3.2; with Lung, 8.67; with Liver, above 3.2.

Consider `Cc1c([124I])c(=O)n(C2CCCC2)c2nc(Nc3ccc(N4CCNCC4)cn3)ncc12`, for which the remaining at 0.5 h in data set [2] was found to be 97%; in data set [3] it was 98%; in [8], 94%. In data set [4], this compound showed a pH-dependent lipophilicity (logD) of 1.99. Further, the remaining at 24 h came out at 97% in data set [5], 95% in data set [6], 94% in [7] and 97% in data set [9]. The SUV with Kidney is reported as above 3.2; in the data set on Lung it was 8.43; in the data set on Liver it was above 3.2. In the data set on FaDu, this compound displayed a Drug uptake of 900 %Idose.

In the case of `Cc1c(I)c(=O)n(C2CCCC2)c2nc(Nc3ccc(N4CCNCC4)cc3)ncc12`, the figures for the half-maximal inhibitory concentration (IC50) in data set [1], in [10] and in [11] were below 20 nM, above 360 nM and above 360 nM, respectively.
